A short description of data set [1]: Cytotoxicity against chinese hamster V79 cells assessed as survival fraction under normoxic condition at 20 uM after 7 days by crystal violet staining relative to control. The format is cell-based, Cricetulus griseus. To be noted: read-out: Activity. In a few lines:
(§1)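 Exponential-phase V79 cells trypsinized into gassed suspension culture (2 × 10^4 cells/mL, EMEM, 10% FBS, 10 mM HEPES). Compound added 30 min after gassing began, in duplicate flasks, with a DMSO control; exposure 2 h. Cells then plated for colony formation at 37 °C, 5% CO2, for 7 days and stained with crystal violet. Colonies >64 cells counted; survival = PEtreated/PEcontrol × 100; means of two experiments.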

Data set [2] deals with V79. Description: Cytotoxicity against chinese hamster V79 cells assessed as survival fraction under hypoxic condition at 20 uM after 7 days by crystal violet staining relative to control. The format is functional, Cricetulus griseus. In a few lines:
(§2)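 V79 Chinese hamster lung fibroblasts grown in EMEM with 10% FBS, then set up as suspension cultures (2 × 10^4 cells/mL, EMEM, 10% FBS, 10 mM HEPES) under simulated hypoxic gassing. Compound in DMSO added 30 min after gassing began, duplicate flasks per dose, 2 h exposure. Cells then plated and grown 7 days at 37 °C, stained with crystal violet, and colonies >64 cells counted. Survival = PEtreated/PEcontrol × 100.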

Data set [3] has as its system Calf thymus DNA. Description: Binding affinity to calf thymus DNA assessed as ratio of final absorbance area to absorbance of compound at 100 uM after 24 hrs by UV spectrophotometer analysis. It is filed as nucleic-acid assay. The following applies: Bos taurus. In a few lines: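 Calf thymus DNA in 10 mM Tris-HCl, pH 7.4. Compound stock 10^-4 M (≤5% solvent), diluted with water to 2 × 10^-5 M, then mixed 1:1 with DNA solution. Rotated 24 h; UV spectra taken at 20 °C in a 1-cm cell. Areas of a 20 nm band at λmax at 0 and 24 h; reported as a24/a0.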

Data set [4] concerns Calf thymus DNA. Description: Binding affinity to calf thymus DNA assessed as fluorescence quenching at 20 uM after 24 hrs by fluorescence spectroscopy analysis. Set-up: unit not given here. The following applies: Bos taurus. The format is nucleic-acid assay.
Data set [5] concerns V79. Description: Cytotoxicity against chinese hamster V79 cells assessed as concentration required to kill 99% cells under hypoxic condition after 7 days by crystal violet staining relative to control. The format is functional, Cricetulus griseus. The essentials: as §2
Data set [6] can be described thus: Cytotoxicity against chinese hamster V79 cells assessed as survival fraction under normoxic condition at 10 uM after 7 days by crystal violet staining relative to control. The format is cell-based, Cricetulus griseus. To be noted: read-out: Activity. In a few lines:
as §1

Data set [7] relates to V79. Description: Cytotoxicity against chinese hamster V79 cells assessed as survival fraction under hypoxic condition at 10 uM after 7 days by crystal violet staining relative to control. It is filed as functional, Cricetulus griseus. The essentials: as §2
Data set [8] deals with V79. Description: Hypoxic cytotoxicity ratio, concentration required to kill 99% chinese hamster V79 cells under normoxic condition to hypoxic condition. The format is functional, Cricetulus griseus. In a few lines:
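Clonogenic V79 suspension-culture assay run under both air and hypoxic gassing. Cells exposed 2 h in duplicate flasks per dose, then colonies counted after 7 days with crystal violet. Dose–response curves give the dose producing 1% of control survival in each condition. Ratio = air dose divided by hypoxic dose.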

The structures appear in SMILES notation.

As for `Cc1cc2c(cc1F)[n+]([O-])c1ccc(N)cc1[n+]2[O-]`, the viability at 168 h, 20 µM in data set [1] amounted to 88%. For the same compound, in the data set on V79 [2], the Activity was 15%. The Ratio in the data set with Calf thymus DNA [3] is 0.85.

Regarding `Cc1cc2c(cc1F)[n+]([O-])c1ccc(O)cc1[n+]2[O-]`, the viability at 168 h, 20 µM in data set [1] was determined as 100%. Further, in the data set with V79 [2], the Activity is on record as 95%. Further, the Ratio in the data set with Calf thymus DNA [3] was 0.83.

Turning to `Nc1ccc2c(c1)[n+]([O-])c1cc(F)ccc1[n+]2[O-]`, in the data set with Calf thymus DNA [4], the Kq turned out to be 7.8. Also, the viability at 168 h, 20 µM in data set [1] was 0%. Moreover, the results for the Activity in the data set on V79 [2], in the data set with V79 [5] and in the data set with V79 [7] were 0%, 2.5 µM and 0%, respectively. In addition, the viability at 168 h, 10 µM in data set [6] is 30%. In addition, the Ratio was found to be 6.8 in the data set with V79 [8] and 0.88 in the data set on Calf thymus DNA [3].

For the compound `COc1cc(NS(C)(=O)=O)ccc1Nc1c2ccccc2nc2ccccc12`, in the data set with Calf thymus DNA [3], the Ratio worked out at 0.3.

With `Nc1ccc2c(c1)[n+]([O-])c1cc(Cl)c(Cl)cc1[n+]2[O-]`, the viability at 168 h, 20 µM in data set [1] stood at 2%. Further, the Activity in the data set on V79 [2] was 0%; in the data set on V79 [5], 10 µM; in the data set with V79 [7], 18%. For the same compound, the viability at 168 h, 10 µM in data set [6] amounted to 3%. In addition, the Ratio with V79 [8] was 0.9; in the data set with Calf thymus DNA [3], 0.98.

With `CC[n+]1c(-c2ccccc2)c2cc(N)ccc2c2ccc(N)cc21`, the Ratio with Calf thymus DNA [3] worked out at 0.5.

Take `O=C(CCl)Oc1ccc2c(c1)[n+]([O-])c1cc(Br)ccc1[n+]2[O-]`: the viability at 168 h, 20 µM in data set [1] stood at 84%. Moreover, the Activity with V79 [2] came to 62%.

As for `Cc1ccc2nc3ccc(N)cc3nc2c1`, the Kq in the data set with Calf thymus DNA [4] is 6.1. In data set [1], the viability at 168 h, 20 µM was determined as 98%. Besides, the Activity in the data set with V79 [2] is listed as 100%. The Ratio with Calf thymus DNA [3] turned out to be 0.85.

With `CN1CCN(c2ccc3[nH]c(-c4ccc5[nH]c(-c6ccc(O)cc6)nc5c4)nc3c2)CC1`, the Ratio in the data set with Calf thymus DNA [3] stood at 0.57.

Turning to `[O-][n+]1c2ccc(Br)cc2[n+]([O-])c2cc(OCc3ccccc3)ccc21`, the viability at 168 h, 20 µM in data set [1] was determined as 86%. Besides, the Activity in the data set on V79 [2] is 90%. Moreover, the Ratio with Calf thymus DNA [3] was determined as 0.88.

Take `O=C1c2c(O)ccc(O)c2C(=O)c2c(NCCNCCO)ccc(NCCNCCO)c21`: in the data set on Calf thymus DNA [3], the Ratio stood at 0.

In the case of `Nc1ccc2c(c1)nc1cc(Br)ccc1[n+]2[O-]`, the Kq in the data set with Calf thymus DNA [4] was determined as 4.2. Moreover, the viability at 168 h, 20 µM in data set [1] came to 0%. In the data set on V79 [2], the Activity was determined as 0%. Besides, the Ratio with Calf thymus DNA [3] was found to be 0.92.

In the case of `[O-][n+]1c2ccc(O)cc2[n+]([O-])c2cc(Cl)c(Cl)cc21`, the viability at 168 h, 20 µM in data set [1] was 1%. Moreover, the results for the Activity in the data set with V79 [2] and in the data set with V79 [7] were 0% and 8%, respectively. Further, the viability at 168 h, 10 µM in data set [6] came to 0%. Further, in the data set with Calf thymus DNA [3], the Ratio stood at 0.96.

Consider `Nc1ccc2nc3ccc(Br)cc3nc2c1`, for which the Kq in the data set on Calf thymus DNA [4] was 7.3. The viability at 168 h, 20 µM in data set [1] came to 0%. Further, the Activity in the data set with V79 [2] was 0%. Also, the Ratio in the data set on Calf thymus DNA [3] is 0.9.

On to `Cc1ccc2c(c1)[n+]([O-])c1cc(O)c3ncccc3c1[n+]2[O-]`, for which the viability at 168 h, 20 µM in data set [1] was determined as 49%. Further, in the data set with V79 [2], the Activity is 46%.

As for `Cc1ccc2c(c1)nc1cc(N)ccc1[n+]2[O-]`, in the data set on Calf thymus DNA [4], the Kq was 5.3. The viability at 168 h, 20 µM in data set [1] was found to be 100%. For the same compound, the Activity with V79 [2] is reported as 100%. In addition, in the data set with Calf thymus DNA [3], the Ratio was 0.92.
